# Source: ChEMBL document CHEMBL4673255, “Acylated 1H-1,2,4-Triazol-5-amines Targeting Human Coagulation Factor XIIa and Thrombin: Conventional and Microscale Synthesis, Anticoagulant Properties, and Mechanism of Action” (J Med Chem, 2020)
# The source made the active and inactive calls. No cut-off for these calls is given here.
# Assays:
# [1] = target: T1, Coagulation factor XII (Homo sapiens) (UniProt P00748); assay: Time dependent inhibition of human coagulation factor XIIA using Boc-Gln-Gly-Arg-AMC as fluorogenic substrate at 0.5 to 132 uM by fluorescence assay; details: dose 0.0005-132 µM, in the assay text read “0.5 nM to 132 uM” for “0.5 to 132 uM”
# T1 sequence (whole entry): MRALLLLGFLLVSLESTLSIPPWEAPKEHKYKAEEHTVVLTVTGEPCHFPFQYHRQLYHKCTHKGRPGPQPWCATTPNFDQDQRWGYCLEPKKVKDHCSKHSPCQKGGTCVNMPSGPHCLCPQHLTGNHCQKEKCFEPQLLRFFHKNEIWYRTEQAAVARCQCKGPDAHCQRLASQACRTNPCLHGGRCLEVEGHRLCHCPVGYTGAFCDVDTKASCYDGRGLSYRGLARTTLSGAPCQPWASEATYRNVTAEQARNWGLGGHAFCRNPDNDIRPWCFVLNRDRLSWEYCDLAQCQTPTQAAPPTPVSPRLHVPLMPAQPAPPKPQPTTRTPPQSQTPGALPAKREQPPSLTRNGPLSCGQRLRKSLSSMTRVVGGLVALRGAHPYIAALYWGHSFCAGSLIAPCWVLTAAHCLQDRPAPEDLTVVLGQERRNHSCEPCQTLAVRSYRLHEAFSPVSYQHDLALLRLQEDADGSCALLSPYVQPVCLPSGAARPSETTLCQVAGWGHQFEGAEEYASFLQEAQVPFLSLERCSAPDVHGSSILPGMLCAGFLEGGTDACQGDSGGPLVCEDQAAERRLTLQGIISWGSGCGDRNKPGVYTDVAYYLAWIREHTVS
# Summary of the method: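 Buffer: Tris-Cl pH 7.4 with NaCl, MgCl2, CaCl2, 0.1% BSA and 0.01% Triton X-100. Fluorescence (ex 355/em 460 nm) read kinetically every 87 s for up to 180 min. IC50 calculated at each time point and plotted against time.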
# [2] = target: T1, Coagulation factor XII (Homo sapiens); assay: Inhibition of human coagulation factor XIIA in presence of Boc-Gln-Gly-Arg-AMC as fluorogenic substrate at 1 uM measured at 1 min interval for 1 hr by fluorometric assay relative to control
# Summary of the method: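 Screening of crude microscale amide-coupling products. Conversion was measured by 1H NMR and product content normalised to 76 µmol/L in DMSO, then tested at 1 µM and 100 nM in the fluorogenic FXIIa or thrombin assay. A 0-conversion reaction served as blank. Percent inhibition is from triplicates.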
# Homo sapiens = organism: Homo sapiens; assay: Selectivity index, ratio of IC50 for inhibition of human coagulation factor alpha-thrombin using Boc-Val-Pro-Arg-AMC as fluorogenic substrate to IC50 for inhibition of human coagulation factor XIIA using Boc-Gln-Gly-Arg-AMC as fluorogenic substrate incubated for 1 hr by fluorometric assay
# Plasma [3] = assay: Anticoagulant activity in human platelet-rich plasma assessed as reduction in TF-induced thrombin generation by measuring amplitude of thrombin peak at 100 uM preincubated for 15 mins followed by TF addition by Z-Gly-Gly-Arg-AMC substrate based calibrated automated thrombography (reference value: 63 +/- 3.7 AU/L); type: functional; details: 0.25 h
# Summary of the method: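 Tissue-factor-triggered homogeneous thrombin generation followed by fluorogenic substrate cleavage. Read-outs: clotting time (T1/2), peak amplitude (Amax, AU/L), time to peak (Tmax) and ETP (AU·min/L). DMSO and buffer served as controls. n = 3, mean ± SD.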
# Blood [4] = assay: Anticoagulant activity in human blood assessed as concentration required to double the activated partial thromboplastin time incubated for 1 min followed by aPTT reagent based assay; type: functional
# Summary of the method: (§1)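 Compounds were tested at 300 µM, and the increase was expressed relative to DMSO. The doubling concentration (EC2×) is the concentration prolonging aPTT twofold. At least triplicate, mean ± SD.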
# Blood [5] = assay: Effect on blood coagulation in human blood assessed as increase in prothrombin time at 300 uM incubated for 3 mins followed by CaCl2 addition by PT reagent based assay relative to control; type: ADME, tissue-based; details: 0.05 h
# Summary of the method: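 Clotting was started with PT reagent already containing CaCl2, prewarmed to 37 °C, and clotting time was recorded. Increase is given relative to DMSO; at least triplicate, mean ± SD.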
# Blood [6] = assay: Anticoagulant activity in human blood assessed as increase in activated partial thromboplastin time at 300 uM incubated for 1 min by aPTT reagent based assay relative to control; type: functional; summary of the method: as §1
# Coagulation factor X = Coagulation factor X (Homo sapiens, UniProt P00742); assay: Inhibition of human coagulation factor Xa using Boc-Ile-Glu-Gly-Arg-AMC as fluorogenic substrate measured at 1 min interval for 1 hr by fluorometric assay
# [7] = target: Urokinase-type plasminogen activator (Homo sapiens, UniProt P00749); assay: Inhibition of human uPA using Tos-Gly-Pro-Arg-AMC as fluorogenic substrate measured at 1 min interval for 1 hr by fluorometric assay
# Plasma [8] = assay: Antiplatelet activity in […] assessed as inhibition of thrombin-induced platelet aggregation at 1 to 10 uM by light transmission aggregometry; type: functional; details: Homo sapiens, dose 1-10 µM
# Plasma [9] = assay: Antiplatelet activity in […] assessed as inhibition of MDA-MB-231-induced platelet aggregation at 1 uM by light transmission aggregometry; type: functional; details: Homo sapiens
# Plasma [10] = assay: Antiplatelet activity in human platelet-rich plasma assessed as inhibition of thrombin induced platelet activation by measuring reduction in ATP release preincubated for 20 mins followed by thrombin addition and measured after 10 mins by luciferin-based luminescence assay; type: functional, cell-free; details: time 30.0 min
# Summary of the method: (§2)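 Platelet activation measured as dense-granule ATP release by firefly luciferase bioluminescence. Compound-treated platelets were activated with MDA-MB-231 cells, thrombin or TRAP-6. TRAP-6-induced signal was set as 100%. Triplicate, mean ± SD.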
# [11] = target: T1, Coagulation factor XII (Homo sapiens); assay: Binding affinity to human plasma coagulation factor XIIA assessed as compound-adduct formation by measuring change in molecular mass at molar ratio of 1:20 measured after 4 mins by SEC/ESI-TOF mass spectra analysis; type: cell-free
# Summary of the method: (§3)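 β-FXIIa incubated with inhibitor at a 1:20 molar ratio, then size-exclusion chromatography coupled to ESI-MS to measure the mass of enzyme–inhibitor complexes. Further runs checked complex stability to probe reversibility.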
# Plasma [12] = assay: Antiplatelet activity in human platelet-rich plasma assessed as inhibition of TRAP6 induced platelet activation by measuring reduction in ATP release at 1 uM preincubated for 20 mins followed by TRAP6 addition and measured after 10 mins by luciferin-based luminescence assay; type: functional, cell-free; details: time 30.0 min; summary of the method: as §2
# Plasma [13] = assay: Antiplatelet activity in […] assessed as inhibition of TRAP6-induced platelet aggregation at 0.1 to 10 uM by light transmission aggregometry; type: functional; details: Homo sapiens, dose 0.1-10 µM
# [14] = target: T1, Coagulation factor XII (Homo sapiens); assay: Binding affinity to human plasma coagulation factor XIIA assessed as compound-adduct formation at molar ratio of 1:20 preincubated for 4 mins followed by desalination and measured after 5 mins by SEC/ESI-TOF mass spectra analysis; type: cell-free; summary of the method: as §3
# Plasma [15] = assay: Antiplatelet activity in human platelet-rich plasma assessed as inhibition of TRAP6 induced platelet activation by measuring reduction in ATP release at 10 uM preincubated for 20 mins followed by TRAP6 addition and measured after 10 mins by luciferin-based luminescence assay; type: functional, cell-free; details: time 30.0 min; summary of the method: as §2
# [16] = target: T1, Coagulation factor XII (Homo sapiens); assay: Binding affinity to human plasma coagulation factor XIIA assessed as compound-adduct formation at molar ratio of 1:20 preincubated for 4 mins followed by desalination and measured after 120 mins by SEC/ESI-TOF mass spectra analysis; type: cell-free; summary of the method: as §3
# Chain of Coagulation factor X (P00742 41-179 limits assumed): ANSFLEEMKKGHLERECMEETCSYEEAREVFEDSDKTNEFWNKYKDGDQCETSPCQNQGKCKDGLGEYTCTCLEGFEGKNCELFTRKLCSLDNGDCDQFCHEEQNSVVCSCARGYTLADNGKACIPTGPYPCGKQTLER
# Chain of Coagulation factor X (P00742 235-488 limits assumed): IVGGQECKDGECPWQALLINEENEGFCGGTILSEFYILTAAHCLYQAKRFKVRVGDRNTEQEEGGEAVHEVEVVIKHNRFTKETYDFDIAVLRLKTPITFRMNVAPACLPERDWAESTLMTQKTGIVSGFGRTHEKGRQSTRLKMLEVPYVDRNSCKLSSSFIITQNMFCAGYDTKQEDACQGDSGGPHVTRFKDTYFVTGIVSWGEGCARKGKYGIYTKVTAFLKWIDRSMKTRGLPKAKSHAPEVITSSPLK
Compound,TDI [1],inhibition [2] [%],Ratio IC50 (Homo sapiens),Activity (Plasma [3]) [AU/L],2aPTT (Blood [4]) [µM],Activity (Blood [5]) [%],Activity (Blood [6]) [%],IC50 (Coagulation factor X) [µM],IC50 [7] [µM],inhibition (Plasma [8]),inhibition (Plasma [9]),inhibition (Plasma [10]),Activity [11] [Da],inhibition (Plasma [12]),inhibition (Plasma [13]),Activity [14],inhibition (Plasma [15]),Activity [16]
Nc1nc(-c2ccccn2)nn1C(=O)c1cccc2ccccc12,Active,98,13,53.3,236,14,176,> 5,> 5,,,,,,,,,
Nc1nc(-c2ccccn2)nn1C(=O)c1ccc2ccccc2c1,,77,,175.5,107,575,212,,6.76,Active,Active,Dose-dependent effect,154,inactive,inactive,inactive,Active,inactive
